# NR2E3 ag-1 = NR2E3 agonists in two-hybrid cells, primary screen, cell-based, luminescence, CHO-S, Gal4-NCOR/VP16-NR2E3 | Photoreceptor-specific nuclear receptor (Homo sapiens), Q9Y5X4 | luciferase | inhibition of corepressor binding, % at 3.98 µM | 0.35% of 360,000 active | AID 602229, 2012;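 active = inhibition above the mean of all tested compounds plus 3 SD, cut at about 70% in these data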;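 note: 0% = DMSO with NR2E3 transfected cells and 100% = cells lacking NR2E3 construct; higher means lower luciferase signal from less NR2E3 corepressor binding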
# JMJD2C inh = inhibitors of GASC-1 histone demethylase, primary screen, biochemical, fluorescence, DELFIA europium. 0.069% of 330,000 active. inhibition, % at 2.35 µM. GST-JMJD2C(1-420) H3K9me3 demethylation. AID 2099, 2009;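 active = more than half of a compound's replicate wells show inhibition beyond 50%, single wells judged on their own value; inconclusive = some, but no more than half, of replicates pass 50% inhibition; inactive = no replicate passes 50% inhibition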;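 note: signal counts dimethyl H3K9 product captured on neutravidin plate; 0% = median of DMSO wells and 100% = 0.3 times that DMSO median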
# NR2E3 ag-2 = inhibitors of NR2E3-RetCOR corepressor binding, primary screen, NR2E3 agonist project, biochemical, TR-FRET, GST-NR2E3, biotin-RetCOR; AID 2300, 2010; inhibition of corepressor binding, % at 4.78 µM; 0.12% of 320,000 active; Photoreceptor-specific nuclear receptor (Homo sapiens), Q9Y5X4; 1536-well;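 active = percent inhibition above the cutoff of mean plus 3 SD of all tested compounds, set per screening campaign, cut at about 20% in these data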;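 note: 0% = DMSO wells and 100% = biotin wells as full block of FRET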
#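 Test system – NR2E3–RetCOR corepressor complex · Quantity – NR2E3 fusion 1.35 nM · Buffer or medium – Tris pH 7.5 · Incubation – Compound–protein incubation for 5 h at 4 °C · Technique – TR-FRET, Eu(K)-anti-GST donor, streptavidin-D2 acceptor, ex 340, em 617/671 nm · Evaluation – percent inhibition of 671/617 nm emission ratio versus biotin and DMSO controls · Plate – 1536-well format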
# PGE2 EP2 inh = human EP2 receptor antagonists, primary screen, TR-FRET cAMP, C6 glioma cells | inhibition, % at 25 µM | C6 glioma cells expressing human EP2; cells stimulated with saturating PGE2 | Prostaglandin E2 receptor EP2 subtype (Homo sapiens), P43116 | 0.52% of 260,000 active;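 active = percent inhibition above 40 after rounding to a whole number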;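 note: rat C6 glioma host cells with rolipram phosphodiesterase inhibitor present; the protocol text gives 20 µM as final concentration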
# Target sequence (P43116 whole entry, looked up): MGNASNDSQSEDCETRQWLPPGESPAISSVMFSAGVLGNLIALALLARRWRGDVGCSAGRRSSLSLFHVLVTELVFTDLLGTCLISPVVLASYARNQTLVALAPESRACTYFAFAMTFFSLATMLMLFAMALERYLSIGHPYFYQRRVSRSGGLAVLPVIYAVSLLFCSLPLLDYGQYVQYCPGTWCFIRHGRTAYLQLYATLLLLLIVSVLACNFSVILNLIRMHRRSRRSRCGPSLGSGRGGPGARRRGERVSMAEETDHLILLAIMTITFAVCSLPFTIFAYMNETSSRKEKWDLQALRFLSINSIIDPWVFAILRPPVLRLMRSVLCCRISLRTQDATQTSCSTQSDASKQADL
# EP2 modulator = EP2 receptor modulators, cAMP readout, primary screen, cell-based, HTRF cAMP, PGE2 stimulation | Prostaglandin E2 receptor EP2 subtype (Homo sapiens), P43116 | EP2-expressing cells, cAMP HTRF FRET, PGE2 co-stimulation | induction, % at 25 µM | 0.83% of 260,000 active | AID 940, 2007;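 active = compounds whose cAMP rise, as percent of the full-agonist control response, exceeds 60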;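 note: rat C6 glioma line stably carrying human EP2 under a CMV promoter; the protocol text gives 20 µM as final concentration; 100% = response of wells given 1 µM PGE2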
# Furin inhibitor = human furin inhibitors, primary screen, biochemical, fluorescence intensity | P09958 | purified furin, fluorogenic substrate cleavage | inhibition, % at 20 µM or 30 µM | 0.061% of 220,000 active | AID 463115, 2010; in the data active = inhibition above about 25%
# NR2E3 ag conf = NR2E3 agonist confirmation in cells, cell-based, luminescence, CHO-S two-hybrid. 51% of 2,300 active. shares compounds with NR2E3 ag-1. inhibition, % at 3.98 µM. CHO-S mammalian two-hybrid NR2E3-NCOR, luciferase luminescence;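 active = average inhibition above a cutoff equal to the mean inhibition of all tested compounds plus one SD, cut at about 70% in these data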;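 note: 0% = DMSO in NR2E3 cells and 100% = DMSO in cells lacking NR2E3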
# VP16 counter = GAL4-VP16 reporter modulators, confirmation, counter-screen for NR2E3 agonist project, cell-based, luminescence, CHO-S, high throughput; shares compounds with NR2E3 ag-1; CHO-S GAL4-VP16 luciferase reporter; inhibition, % at 3.98 µM; 29% of 2,300 active; AID 624379, 2012;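 active = mean inhibition above a cutoff equal to the average over all tested compounds plus one standard deviation, cut at about 70% in these data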;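 note: luciferase from a UAS reporter driven by GAL4-VP16 transactivation; 0% = DMSO with VP16-transfected cells and 100% = DMSO with cells lacking VP16; higher means less reporter light so more repression of VP16 activity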
# The depositor's hits bear a star; ? = inconclusive; / = not tested or not shown. Sampled rows, rich in hits. Any-hit rate of the full collection: about 1.3%.
SMILES,NR2E3 ag-1,JMJD2C inh,NR2E3 ag-2,PGE2 EP2 inh,EP2 modulator,Furin inhibitor,NR2E3 ag conf,VP16 counter
Cn1c(-c2ccccc2)c(C(=O)CCl)c2ccccc21,47.8,-0.8,/,2.2,21.1,-20.2,-17.2,10.2
COc1ccc(Cl)cc1Cn1c(C)c(C(=O)NCc2ccc(F)cc2)sc1=O,48.8,/,/,/,/,/,45.3,1.4
Cc1sc(NC(=O)c2ccccc2)c(C(c2ccccn2)N2CCN(CCO)CC2)c1C (stereo unspecified),10.1,-6.5,0.4,6.5,-11.8,13.2,/,/
Fc1ccc(NC(=S)NNc2ncc(C(F)(F)F)cc2Cl)c(F)c1,79.8*,-1.4,3.9,3.5,-39.8,-14.6,67.5,56.8
N#CCc1ccc(NC(=O)/C=C/c2ccc([N+](=O)[O-])o2)cc1,49.8,1.8,/,29.7,-90.2,-26.8,61.0,30.6
CCCN(CCC)c1nc(-c2ccccn2)nc2ccccc12,103.7*,-10.7,/,/,/,/,99.1*,85.1*
Nc1ccc(N2CCN(c3cccc(Cl)c3)CC2)cc1,-17.6,-0.4,-1.1,12.3,-4.9,-17.3,/,/
Cn1nnnc1Sc1ncnc2scc(-c3ccccc3Cl)c12,66.4,0.2,1.1,/,/,/,34.2,52.0
c1ccc(-c2nc(N3CCCCCC3)c3ccccc3n2)nc1,109.3*,-2.2,-1.1,10.4,61.0*,11.1,100.4*,72.7*
COc1cc2cc(C(=O)Nc3ccc4c(c3)OCCO4)[nH]c2cc1OC,56.7,-5.6,2.7,/,/,/,33.6,-4.2
Cc1nc(NCCc2ccccc2)c2oc3ccccc3c2n1,71.6*,-3.0,1.3,11.0,-52.3,-22.0,91.1*,76.0*
CCN1/C(=C/C(C)=O)Sc2c1ccc1ccccc21,/,/,/,10.1,-8.9,/,/,/
O=C(NC(Nc1nc2ccc([N+](=O)[O-])cc2s1)(C(F)(F)F)C(F)(F)F)c1ccccc1Cl,98.0*,10.5,5.8,5.7,5.9,-9.4,97.3*,90.4*
O=C(O)c1ccc(NC(=S)NC(=O)c2ccc(-c3ccc(Br)cc3)o2)cc1,6.3,5.6,1.8,/,/,/,/,/
NC(=O)c1cnn(Cc2ccc(Cl)cc2)c1N,1.6,?,5.1,4.7,-7.9,-25.3,/,/
CCN(CC)S(=O)(=O)c1ccc(S(=O)(=O)Nc2c(C)nn(C)c2C)cc1,52.5,-7.4,0.8,/,/,/,43.4,53.2
CCCCC[C@@H]1C=C(C(=O)O)[C@H](c2ccc(CC)cc2)N1S(=O)(=O)c1ccc(C)cc1,51.6,22.5,/,/,/,/,-0.8,11.4
Cn1c(=O)[nH]c(=O)c2c1nc(N1CCCC1)n2Cc1cccc2ccccc12,/,/,/,11.7,7.2,/,/,/
COc1ccc(Br)cc1Cn1nnc(C(=O)Nc2ccc3c(c2)OCCO3)c1N,56.3,-7.5,1.3,/,/,/,64.9,11.8
CC1=Nc2ccccc2/C1=C/c1sc(=N)n(-c2nccs2)c1O,75.8*,11.3,3.2,7.0,-5.4,-0.2,66.7,30.8
COCCCC1CCN(C(=O)c2cc(COc3ccc(C)nc3)on2)CC1,61.5,8.1,-3.6,/,/,/,21.1,30.0
CC[C@@]1(O)C(=O)OCc2c1cc1n(c2=O)Cc2cc3c(N)cccc3nc2-1,81.9*,8.9,-6.8,10.9,-26.2,-22.2,87.6*,41.4
Cn1c(=S)[nH]c2ccccc21,3.0,8.2,0.2,-0.3,12.8,-9.8,/,/
Cc1cc2ncn(S(=O)(=O)c3ccc(S(N)(=O)=O)cc3)c2cc1C,8.1,/,/,12.3,-46.5,/,/,/

# Assay outcomes (PubChem)
